Compound activity: PubChem BioAssay, several laboratories
Hsp70 act: switches on Hsp70 transcription; activation, % at 10 µM; actives 0.04% (n = 200,000); HeLa Hsp70 promoter luciferase reporter, luminescence; scaled: vehicle 0, proteasome-inhibitor control 100%;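 active = activation above the mean across all tested compounds plus 3 SD, cutoff set per campaign, cut at about 5.5% in these data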;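 also: 100% = MG132 at 30 µM as the positive control and 0% = DMSO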
HSF-1 act: increases HSF-1 driven luciferase reporter signal | NIH3T3-HGL HSF-1 luciferase reporter, MG132, 8 h; 100% = twice DMSO control signal | actives 1.7% (n = 300,000) | activation, % at 9 µM;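 active = mean replicate activation of at least 50% with a set share of replicates each reaching 50%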;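 also: 0% = median of the neutral control wells and 100% = twice that signal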
Mdm2 ligase inh: Mdm2 E3 ligase (human) inhibition; actives 0.11% (n = 210,000); Q00987; signal enhancement, % at 5 µM; cell-based MDM2 ubiquitination luciferase reporter, 2 h; 0 = plate control, 100 = twice control, blank-subtracted;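 active = signal enhancement of 30% or more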;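 also: luminescence tracks abundance of the self-degrading MDM2-luciferase fusion protein; higher signal means inhibition of MDM2 E3 ligase activity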
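Timing – 2 h compound exposure at 37 °C · Assay system – mammalian cells stably expressing self-ubiquitinating, self-degrading MDM2 E3–luciferase fusion · Amount – 2000 cells seeded into each well · Measure – % luminescence enhancement versus blank-corrected plate control mean · Measured by – SteadyLite luminescence, 15 min reagent step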
HSV augment: HSV replication enhancement; actives 0.005% (n = 220,000); maximum fold increase; AID 1956; HSV replication augmentation in cells, fold increase; in the data active = maximum fold increase above about 1.5; tested in PC3 cells
Rad51 HR inh: blocks human Rad51 in homologous recombination; Q06609; hRad51 DNA strand exchange, fluorescence dequenching; inhibition, % at 10 µM; actives 0.085% (n = 200,000); AID 1385;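 active = inhibition above 40% at the single screening dose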;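 also: 0% = DMSO control wells and 100% = blanks with heterologous ssDNA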
Target sequence (Q06609 whole entry, looked up): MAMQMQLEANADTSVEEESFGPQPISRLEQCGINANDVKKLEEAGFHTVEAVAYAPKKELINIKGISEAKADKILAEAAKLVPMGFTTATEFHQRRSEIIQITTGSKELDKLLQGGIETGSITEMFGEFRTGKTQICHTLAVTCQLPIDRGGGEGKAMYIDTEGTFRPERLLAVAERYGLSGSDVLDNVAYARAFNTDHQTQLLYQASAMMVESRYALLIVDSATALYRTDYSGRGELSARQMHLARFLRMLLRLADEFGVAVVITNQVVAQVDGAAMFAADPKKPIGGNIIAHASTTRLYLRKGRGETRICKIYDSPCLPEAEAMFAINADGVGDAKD
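material = hRad51 filaments on single-stranded DNA | timing = filaments 15 min 37 °C, then compound 30 min | signal = FRET fluorescence dequenching, excitation 485 nm, emission 520 nm | benchmarks = control wells and blank wells on each plate | evaluation = percent inhibition relative to plate controls and blanks | compound = 10 µM final, single point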
HSF1 inh: HSF1 inhibition | activity change, negative = inhibition, % at 7.5 µM (by protocol) | NIH3T3-HGL HSE-luciferase, MG132-induced, luminescence 8 h; hits give low values | actives 0.77% (n = 300,000) | AID 2098;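 active = more than half of replicate wells show activity change below -50%, luminescence cut by over half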;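 also: luciferase reports HSF-1 transcriptional activity via heat shock element; 0% = median of DMSO wells and -100% = zero luminescence signal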
An asterisk follows results filed as active; i = inactive; u = inconclusive; x = no result given. This is a sample that favours compounds with a hit; in the whole collection about 2.6% have one here.

SMILES	Hsp70 act	HSF-1 act	Mdm2 ligase inh	HSV augment	Rad51 HR inh	HSF1 inh
CCSc1nnc(NS(=O)(=O)c2ccc(OC)cc2)s1	0	-9	-2	i	3	-2
CC(c1ccc(F)cc1)n1c(Cn2ncc3ccccc3c2=O)n[nH]c1=S (configuration not stated)	0	66*	-3	i	17	35
Cc1cc(N(C)C)c(C#N)c(NCc2ccccc2)n1	0	93*	-20	i	21	50
Oc1ccc(-c2csc(Nc3ncccn3)n2)cc1	0	60*	-20	i	x	44
Cc1ccc(S(=O)(=O)N(Cc2ccccc2)c2ccccc2C(=O)N2CCCCC2)cc1	x	-6	x	x	x	5
N/C(=N\OC(=O)CSc1ccccc1)c1ccncc1	x	42	x	x	x	13
Cc1cccc(C)c1OC(=O)CN1C(=O)c2ccccc2C1=O	x	3	x	x	x	3
CC(=O)Nc1cccc(NC(=O)CS(=O)(=O)c2cn(CC(=O)N(C(C)C)C(C)C)c3ccccc23)c1	x	-2	x	x	x	-2
COc1ccc(S(=O)(=O)NCCC(=O)NCc2cccs2)cc1	0	-77	2	i	-1	-70*
Cc1ccc(N=Nc2ccc(O)c3ncccc23)cc1	0	123*	12	i	4	124
CCn1c(CNc2ccc(Cl)cc2)nnc1SCC(=O)OC1CCCCC1	0	60*	2	i	0	19
O=C1CCc2ccccc2N1	x	-13	-11	i	1	1
Cc1ccc(COc2ccc(C)nc2[N+](=O)[O-])cc1	x	75*	-19	i	12	30
COC(=O)c1ccc(C)c(NC(=O)c2ccc(Cn3cc([N+](=O)[O-])cn3)o2)c1	0	60*	4	i	20	25
CCC(=O)c1ccc(OCC(=O)NC2(C#N)CCCCC2)cc1	0	x	-1	i	10	x
OC(CNC1CCCCC1)COCCOc1ccc(Br)cc1 (configuration not stated)	0	-16	-15	i	-2	-13
Cc1cc(Br)ccc1SCC(=O)OCC(=O)Nc1ncc(C(F)(F)F)cc1Cl	0	-2	2	i	-1	-9
COC(=O)[C@@]12CCCN1[C@H](c1ccc(-c3ccccc3)cc1)[C@@H]1C(=O)N(C)C(=O)[C@@H]12	x	-10	x	x	x	9
O=C(Nc1ccccc1F)c1ccc([N+](=O)[O-])s1	0	101*	-22	i	11	68
CC(=O)Nc1ccc(NC2=C/C(=N/S(=O)(=O)c3cccs3)c3ccccc3C2=O)cc1	-1	-94	-32	i	-3	-95*
COCCNc1oc(/C=C/c2ccc(F)cc2)nc1S(=O)(=O)c1ccccc1	x	6	x	x	x	-5
O=C1c2ccccc2C(Nc2ccc3c(c2)OCO3)N1Cc1ccc2c(c1)OCO2 (configuration not stated)	0	31	-15	i	-2	11
Cc1cn(CCOc2ccc(Cl)cc2)c(=O)[nH]c1=O	x	16	x	x	x	2
CC(C)c1ccc(/C=C(\NC(=O)c2ccccc2)C(=O)NCCCn2ccnc2)cc1	x	59*	x	x	x	22
CCCCOc1ccc(C(=O)N/N=C/c2cn[nH]c2-c2ccc(OC)c(OC)c2)cc1	0	54*	-9	i	-9	17
SMILES	Hsp70 act	HSF-1 act	Mdm2 ligase inh	HSV augment	Rad51 HR inh	HSF1 inh
CCOCCCNC(=O)c1cc(C)nn1-c1ccccc1	0	-78	-16	i	10	-72*
C/C(=N/NC(=O)c1ccc2c(c1)OCCO2)c1ccc([N+](=O)[O-])cc1	x	-65	-7	i	3	-67*
COC(=O)C1CCN(C(=O)COC(=O)C2CCN(S(=O)(=O)c3c(Cl)cccc3Cl)CC2)CC1	x	10	x	x	x	-1
COc1cc(C2NC(=O)NC(C)=C2C(=O)OCC2CCCCC2)cc(Cl)c1O (configuration not stated)	x	35	x	x	x	8
Cc1ccccc1NC1(C#N)C(=O)Nc2ccccc21 (configuration not stated)	0	-1	2	x	x	1
O=C(CSc1nc(O)cc(=O)n1-c1ccccc1)Nc1ccc(Br)cn1	0	10	-5	i	-3	-3
CN1CCN(C(=S)c2ccc(-c3cccc([N+](=O)[O-])c3)o2)CC1	x	49	-8	i	x	29
O=C(/C(=C(\[O-])c1ccccc1)[n+]1ccc2ccccc2c1)c1ccc([N+](=O)[O-])cc1	0	-72	9	i	8	-64*
CC(C)C[C@H](NC(=O)C1(c2ccccc2)CCN(C(=O)[C@H]2CSCN2C(=O)OC(C)(C)C)CC1)C(=O)O	0	-1	9	i	x	-5
CCN(C(=O)c1ccc2c(SCC(=O)O)c3c(nc2c1)CCC3)c1cc(Cl)ccc1OC	x	-79	x	x	x	-73*
CCCCn1c(N)c(S(=O)(=O)c2ccc(C)cc2)c2nc3ccccc3nc21	0	47	-6	i	x	27
COc1ccc(NC(=O)O/N=C/c2c(C)nn(C(C)(C)C)c2C)cc1	x	-73	-42	i	23	-71*
Cn1cc(CCC(=O)NCc2ccc(Cl)cc2)c2ccccc21	x	4	x	x	x	-4
COc1cc(C(=O)NCC2CCCO2)ccc1OCc1ccc(Cl)cc1Cl (configuration not stated)	x	72*	x	x	x	53
COc1ccc(NC(=O)CN(C)C(=O)c2ccc(N3CCCCC3)c([N+](=O)[O-])c2)cc1	x	1	x	x	x	0
Cc1ccc(S(=O)(=O)/N=C(/Nc2cccc3ccccc23)c2ccc(F)cc2)cc1	x	19	x	x	x	7
O=C(O)c1ccc(NC2=Nc3cccc4cccc2c34)cc1	x	-28	-14	i	x	-18
Cn1ncc2c(O/N=C(\N)c3ccc(C(C)(C)C)cc3)ncnc21	x	-93	-33	i	x	-92*
O=C(CCCSc1nc2ccccc2[nH]1)N1CCN(c2ccc([N+](=O)[O-])cc2)CC1	0	73*	-10	i	0	23
O=C(CN(CC1CCCO1)C(=O)CNS(=O)(=O)c1ccc(F)cc1)NCCc1ccccc1 (configuration not stated)	x	-1	x	x	x	-10
N#Cc1c(-c2ccccc2)nc(SCC(=O)Nc2ccc(OC(F)(F)Cl)cc2)[nH]c1=O	x	1	x	x	x	-7
Cc1cc(SCC(=O)Nc2ncc(Cl)cc2Cl)nc2ccccc12	0	54*	-12	i	-3	32
CCC(=O)N1CCN(c2ccc(NC(=O)c3ccc([N+](=O)[O-])o3)cc2)CC1	1	-80	-23	i	9	-76*
CC(OC(=O)Cc1cccc(C(F)(F)F)c1)C(=O)Nc1ccc(Cl)cn1 (configuration not stated)	x	6	x	x	x	6
CCCNC(=O)COc1coc(CN2CCN(c3ccccc3OC)CC2)cc1=O	x	-80	x	x	x	-73*
CCOC(=O)C1CCN(c2c(NCc3ccc(C(=O)Nc4ccc(C)cc4)cc3)c(=O)c2=O)CC1	x	-78	-18	i	x	-69*
COc1ccc2nc(SCC(C)=O)c(C#N)cc2c1	0	84*	-17	u	-64	37
